Experimental data taken from PMC3176992 (Molecular psychiatry, 2010).
Entries after “also recorded” stand apart in the source; their conditions may differ. Peptide text beside a SMILES is read from it. * marks the point of attachment. Cbz = O=C(OCc1ccccc1)*

Key:
TNIK = TNIK level and phosphorylation in primary hippocampal neurons; assay type: cell-based, rat; conditions: 10 µM MG132 or 25 µg/ml leupeptin for 7 h, then 10 µM peptide 40 min; N=4
GluR1 = GluR1 level in primary hippocampal neurons; assay type: cell-based, rat; conditions: 10 µM MG132 or 25 µg/ml leupeptin for 7 h, then 10 µM peptide 40 min; N=4
PSD-95 = PSD-95 level in primary hippocampal neurons; assay type: cell-based, rat; conditions: 10 µM MG132 or 25 µg/ml leupeptin for 7 h, then 10 µM peptide 40 min; N=4
HA-TNIK = assay: Co-immunoprecipitation of DISC1 with TNIK from HEK293 cells; assay type: binding, human; conditions: HA-TNIK and Myc-DISC1 construct coexpressed in HEK293 cells
Outline: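 HEK293 cells in DMEM with 10% heat-inactivated FBS, seeded at 40–80% density and transfected 24 h later (Lipofectamine 2000). Lysed in co-IP buffer (50 mM Tris-Cl pH 7.5, 150 mM NaCl, 1 mM EDTA, 1% Triton X-100) with protease/phosphatase inhibitors, 30 min at 4 °C, then cleared at 12000 g. Protein G beads loaded with 1–3 µg antibody for 1 h, incubated with lysate 2 h to overnight at 4 °C, washed, and run on 4–12% Bis-Tris gels for western blot.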

TNIK in NIH3T3 cells = assay: TNIK-induced cell rounding assay; assay type: cell-based; conditions: for inhibition of TNIK-induced cell rounding: NIH3T3 cells co-transfected with HA-TNIK WT and DISC1 construct
Outline: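 NIH3T3 cells in DMEM with 10% heat-inactivated FBS, seeded at 40–80% density and co-transfected 24 h later (Lipofectamine 2000) with HA-tagged TNIK and Myc-tagged DISC1 constructs. Immunofluorescence staining with anti-HA/anti-Myc antibodies. Rounding was scored as cell length-to-breadth ratio measured from TNIK (HA) staining.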

Molecule | dephosphorylation of TNIK at S769, with inhibitor pretreatment (TNIK) | DISCpep-WT-tat-induced loss of GluR1, with inhibitor pretreatment (GluR1) | DISCpep-WT-tat-induced loss of PSD-95, with inhibitor pretreatment (PSD-95) | inhibition of TNIK-induced cell rounding (TNIK in NIH3T3 cells) | also measured
CC(C)C[C@@H](C=O)NC(=O)[C@H](CC(C)C)NC(=O)[C@H](CC(C)C)NC(=O)OCc1ccccc1 [MG132] (Cbz-Leu-Leu-Leu-aldehyde) | neither affected by MG132 or leupeptin | a reciprocal effect observed for GluR1; also recorded: GluR1 degradation still occurred | blocked by MG132; also recorded: rescued |  | dephosphorylation of TNIK at S764, with inhibitor pretreatment (TNIK): not affected by MG132
CC(=O)N[C@@H](CC(C)C)C(=O)N[C@@H](CC(C)C)C(=O)N[C@H](C=O)CCCNC(=N)N [leupeptin] | neither affected by MG132 or leupeptin | a reciprocal effect observed for GluR1; also recorded: rescued | not leupeptin |  | 
DISC1 ΔTNIK: DISC1 with amino acids 329–350 deleted, expressed from plasmid (protein, left off: Myc, end not stated, kept) MPGGGPQGAPAAAGGGGVSHRAGSRDCLPPAACFRRRRLARRPGYMRSSTGPGIGFLSPAVGTLFRFPGGVSGEESHHSESRARQCGLDSRGLLVRSPVSKSAAAPTVTSVRGTSAHFGIQLRGGTRLPDRLSWPCGPGSAGWQQEFAAMDSSETLDASWEAACSDGARRVRAAGSLPSAELSSNSCSPGCGPEVPPTPPGSHSAFTSSFSFIRLSLGSAGERGEAEGCPPSREAESHCQSPQEMGAKAASLDGPHEDPRCLSRPFSLLATRVSADLAQAARNSSRPERDMHSLPDMDPGSSSSLDPSLAGCGGDGSSGSGDAHSWDTISLRLKLQKLQEDAVENDDYDKAETLQQRLEDLEQEKISLHFQLPSRQPALSSFLGHLAAQVQAALRRGATQQASGDDTHTPLRMEPRLLEPTAQDSLHVSITRRDWLLQEKQQLQKEIEALQARMFVLEAKDQQLRREIEEQEQQLQWQGCDLTPLVGQLSLGQLQEVSKALQDTLASAGQIPFHAEPPETIRSLQERIKSLNLSLKEITTKVCMSEKFCSTLRKKVNDIETQLPALLEAKMHAISGNHFWTAKDLTEEIRSLTSEREGLEGLLSKLLVLSSRNVKKLGSVKEDYNRLRREVEHQETAYETSVKENTMKYMETLKNKLCSCKCPLLGKVWEADLEACRLLIQSLQLQEARGSLSVEDERQMDDLEGAAPPIPPRLHSEDKRKTPLKVLEEWKTHLIPSLHCAGGEQKEESYILSAELGEKCEDIGKKLLYLEDQLHTAIHSHDEDLIQSLRRELQMVKETLQAMILQLQPAKEAGEREAAASCMTAGVHEAQA |  |  |  |  | interaction with TNIK (co-IP) (HA-TNIK; listed as Myc-DISC1 ΔTNIK): abolition of interaction with TNIK
DISC1 AS1: DISC1 containing the mutation VLR336–338AAA, expressed from plasmid (protein, left off: Myc, end not stated, kept) MPGGGPQGAPAAAGGGGVSHRAGSRDCLPPAACFRRRRLARRPGYMRSSTGPGIGFLSPAVGTLFRFPGGVSGEESHHSESRARQCGLDSRGLLVRSPVSKSAAAPTVTSVRGTSAHFGIQLRGGTRLPDRLSWPCGPGSAGWQQEFAAMDSSETLDASWEAACSDGARRVRAAGSLPSAELSSNSCSPGCGPEVPPTPPGSHSAFTSSFSFIRLSLGSAGERGEAEGCPPSREAESHCQSPQEMGAKAASLDGPHEDPRCLSRPFSLLATRVSADLAQAARNSSRPERDMHSLPDMDPGSSSSLDPSLAGCGGDGSSGSGDAHSWDTLLRKWEPAAADCLLRNRRQMEVISLRLKLQKLQEDAVENDDYDKAETLQQRLEDLEQEKISLHFQLPSRQPALSSFLGHLAAQVQAALRRGATQQASGDDTHTPLRMEPRLLEPTAQDSLHVSITRRDWLLQEKQQLQKEIEALQARMFVLEAKDQQLRREIEEQEQQLQWQGCDLTPLVGQLSLGQLQEVSKALQDTLASAGQIPFHAEPPETIRSLQERIKSLNLSLKEITTKVCMSEKFCSTLRKKVNDIETQLPALLEAKMHAISGNHFWTAKDLTEEIRSLTSEREGLEGLLSKLLVLSSRNVKKLGSVKEDYNRLRREVEHQETAYETSVKENTMKYMETLKNKLCSCKCPLLGKVWEADLEACRLLIQSLQLQEARGSLSVEDERQMDDLEGAAPPIPPRLHSEDKRKTPLKVLEEWKTHLIPSLHCAGGEQKEESYILSAELGEKCEDIGKKLLYLEDQLHTAIHSHDEDLIQSLRRELQMVKETLQAMILQLQPAKEAGEREAAASCMTAGVHEAQA |  |  |  | could not inhibit TNIK in cell-based assays | interaction with TNIK (co-IP) (HA-TNIK; listed as Myc-DISC1 AS1): only showed a weak interaction with TNIK
DISC1 WT: wild-type human DISC1 expressed from plasmid (protein, left off: Myc, end not stated, kept) MPGGGPQGAPAAAGGGGVSHRAGSRDCLPPAACFRRRRLARRPGYMRSSTGPGIGFLSPAVGTLFRFPGGVSGEESHHSESRARQCGLDSRGLLVRSPVSKSAAAPTVTSVRGTSAHFGIQLRGGTRLPDRLSWPCGPGSAGWQQEFAAMDSSETLDASWEAACSDGARRVRAAGSLPSAELSSNSCSPGCGPEVPPTPPGSHSAFTSSFSFIRLSLGSAGERGEAEGCPPSREAESHCQSPQEMGAKAASLDGPHEDPRCLSRPFSLLATRVSADLAQAARNSSRPERDMHSLPDMDPGSSSSLDPSLAGCGGDGSSGSGDAHSWDTLLRKWEPVLRDCLLRNRRQMEVISLRLKLQKLQEDAVENDDYDKAETLQQRLEDLEQEKISLHFQLPSRQPALSSFLGHLAAQVQAALRRGATQQASGDDTHTPLRMEPRLLEPTAQDSLHVSITRRDWLLQEKQQLQKEIEALQARMFVLEAKDQQLRREIEEQEQQLQWQGCDLTPLVGQLSLGQLQEVSKALQDTLASAGQIPFHAEPPETIRSLQERIKSLNLSLKEITTKVCMSEKFCSTLRKKVNDIETQLPALLEAKMHAISGNHFWTAKDLTEEIRSLTSEREGLEGLLSKLLVLSSRNVKKLGSVKEDYNRLRREVEHQETAYETSVKENTMKYMETLKNKLCSCKCPLLGKVWEADLEACRLLIQSLQLQEARGSLSVEDERQMDDLEGAAPPIPPRLHSEDKRKTPLKVLEEWKTHLIPSLHCAGGEQKEESYILSAELGEKCEDIGKKLLYLEDQLHTAIHSHDEDLIQSLRRELQMVKETLQAMILQLQPAKEAGEREAAASCMTAGVHEAQA |  |  |  | unable to induce cell rounding; also recorded: inhibits TNIK-induced cell rounding | length-to-breadth ratio of cells (TNIK in NIH3T3 cells; NIH3T3 cells, co-expressed with TNIK, versus empty vector, N>30): significantly increased the average length-to-breadth ratio of a cell; interaction with TNIK (co-IP) (HA-TNIK): co-immunoprecipitates with HA-TNIK
